Legend:
CCRF-CEM [1] = assay: Cytostatic concentration against CEM cell; format: functional; details: Homo sapiens
CCRF-CEM [2] = assay: Inhibition of HIV-1 induced cytopathicity against CEM cell; format: functional, cell-based; details: Homo sapiens
Method in brief: (§1)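 HIV-1 or HIV-2 at ~100 CCID50 per mL infecting CEM (4 × 10^5 cells/mL) or MT-4 (3 × 10^5 cells/mL) cells, mixed 1:1 with compound dilutions in microtiter wells. After 4 days, giant cell formation (CEM) or virus-induced cytopathicity (MT-4) scored microscopically.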

CCRF-CEM [3] = assay: Inhibition of HIV-2 induced cytopathicity against CEM cell; format: functional, cell-based; details: Homo sapiens
Method in brief: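 CEM cells at 4 × 10^5 per mL infected with HIV-2 at ∼100 CCID50 per mL of cell suspension, then mixed 1:1 with serial compound dilutions. Giant cell formation scored microscopically after 4 days.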

MT4 [4] = assay: Cytostatic concentration against MT-4 cell; format: functional; details: Homo sapiens
MT4 [5] = assay: Inhibition of HIV-1 induced cytopathicity against MT-4 cell; format: functional, cell-based; details: Homo sapiens; method in brief: as §1
MT4 [6] = assay: Inhibition of HIV-2 induced cytopathicity against MT-4 cell; format: functional, cell-based; details: Homo sapiens; method in brief: as §1
MT-4 (human) = assay: Cytostatic concentration against MT-4 cell
CEM (human) = assay: Inhibition of HIV-2 induced cytopathicity against CEM cell

EC50 (CCRF-CEM [2]) [µM] | EC50 (CCRF-CEM [3]) [µM] | SMILES | CC50 (CCRF-CEM [1]) [µM] | CC50 (MT4 [4]) [µM] | EC50 (MT4 [5]) [µM] | EC50 (MT4 [6]) [µM] | CC50 (MT-4 (human)) [µM] | EC50 (CEM (human)) [µM]
> 10 | > 10 | COC(=O)C(C)NP(=O)(OCC1OC(n2cc(C)c(=O)n(CCCCCCBr)c2=O)CC1N=[N+]=[N-])Oc1ccccc1 (stereo unspecified) | 22 | 22 | > 10 | > 10 | – | –
0.2 | – | Cc1cn([C@@H]2O[C@H](CO[Si](C)(C)C(C)(C)C)[C@@]3(OS(=O)(=O)C=C3N)[C@H]2O[Si](C)(C)C(C)(C)C)c(=O)n(CC#Cc2cn([C@@H]3C[C@@H](N=[N+]=[N-])[C@H](CO)O3)c(=O)[nH]c2=O)c1=O | > 250 | 31 | 0.33 | > 10 | – | –
0.23 | > 50 | Cc1cn([C@@H]2CC(N=[N+]=[N-])[C@H](CO)O2)c(=O)n(CC#CCn2c(=O)c(C)cn([C@@H]3O[C@H](CO[Si](C)(C)C(C)(C)C)[C@@]4(OS(=O)(=O)C=C4N)[C@H]3O[Si](C)(C)C(C)(C)C)c2=O)c1=O (stereo partly specified) | > 250 | 106 | 1 | > 250 | – | –
0.4 | > 50 | COC(=O)C(C)NP(=O)(OC[C@H]1C=C[C@@H](n2cc(C)c(=O)n(CCCCCCn3c(=O)c(C)cn([C@@H]4O[C@H](CO[Si](C)(C)C(C)(C)C)[C@@]5(OS(=O)(=O)C=C5N)[C@H]4O[Si](C)(C)C(C)(C)C)c3=O)c2=O)O1)Oc1ccccc1 (stereo partly specified) | > 250 | 37 | 0.57 | > 50 | – | –
0.34 | 57 | Cc1cn([C@@H]2C[C@@H](N=[N+]=[N-])[C@H](CO)O2)c(=O)n(C/C=C/Cn2c(=O)c(C)cn([C@@H]3O[C@H](CO[Si](C)(C)C(C)(C)C)[C@@]4(OS(=O)(=O)C=C4N)[C@H]3O[Si](C)(C)C(C)(C)C)c2=O)c1=O | > 250 | > 250 | 0.7 | > 250 | – | –
0.18 | > 50 | Cc1cn([C@@H]2C[C@@H](N=[N+]=[N-])[C@H](CO)O2)c(=O)n(CCOCCn2c(=O)c(C)cn([C@@H]3O[C@H](CO[Si](C)(C)C(C)(C)C)[C@@]4(OS(=O)(=O)C=C4N)[C@H]3O[Si](C)(C)C(C)(C)C)c2=O)c1=O | > 250 | > 250 | 0.31 | > 250 | – | –
0.25 | > 50 | COC(=O)C(C)NP(=O)(OC[C@@H]1O[C@H](n2cc(C)c(=O)n(CCCCCCn3c(=O)c(C)cn([C@@H]4O[C@H](CO[Si](C)(C)C(C)(C)C)[C@@]5(OS(=O)(=O)C=C5N)[C@H]4O[Si](C)(C)C(C)(C)C)c3=O)c2=O)C[C@H]1O)Oc1ccccc1 (stereo partly specified) | 104 | 25 | 0.93 | > 50 | – | –
0.11 | > 10 | Cc1cn([C@@H]2O[C@H](CO[Si](C)(C)C(C)(C)C)[C@@]3(OS(=O)(=O)C=C3N)[C@H]2O[Si](C)(C)C(C)(C)C)c(=O)n(CC#Cc2cn([C@@H]3C=C[C@H](CO)O3)c(=O)[nH]c2=O)c1=O | 21 | 8 | 0.18 | > 10 | – | –
0.25 | > 50 | COC(=O)C(C)NP(=O)(OC[C@@H]1O[C@H](n2cc(C)c(=O)n(CCCn3c(=O)c(C)cn([C@@H]4O[C@H](CO[Si](C)(C)C(C)(C)C)[C@@]5(OS(=O)(=O)C=C5N)[C@H]4O[Si](C)(C)C(C)(C)C)c3=O)c2=O)C[C@H]1O)Oc1ccccc1 (stereo partly specified) | > 250 | 31 | 0.33 | > 50 | – | –
0.17 | 15 | COC(=O)C(C)NP(=O)(OC[C@H]1C=C[C@@H](n2cc(C)c(=O)n(CCCn3c(=O)c(C)cn([C@@H]4O[C@H](CO[Si](C)(C)C(C)(C)C)[C@@]5(OS(=O)(=O)C=C5N)[C@H]4O[Si](C)(C)C(C)(C)C)c3=O)c2=O)O1)Oc1ccccc1 (stereo partly specified) | 123 | 28 | 0.18 | 26 | – | –
0.65 | > 250 | COC(=O)C(C)NP(=O)(OC[C@@H]1O[C@H](n2cc(C)c(=O)n(CCCn3c(=O)c(C)cn([C@@H]4O[C@H](CO[Si](C)(C)C(C)(C)C)[C@@]5(OS(=O)(=O)C=C5N)[C@H]4O[Si](C)(C)C(C)(C)C)c3=O)c2=O)C[C@H]1N=[N+]=[N-])Oc1ccccc1 (stereo partly specified) | > 250 | > 250 | 3.2 | > 250 | – | –
> 50 | > 250 | Cc1cn([C@@H]2O[C@H](CO[Si](C)(C)C(C)(C)C)[C@@]3(OS(=O)(=O)C=C3N)[C@H]2O[Si](C)(C)C(C)(C)C)c(=O)n(CC#CC#CCn2c(=O)c(C)cn([C@H]3O[C@@H](CO[Si](C)(C)C(C)(C)C)[C@]4(OS(=O)(=O)C=C4N)[C@@H]3O[Si](C)(C)C(C)(C)C)c2=O)c1=O | > 250 | 65 | > 50 | > 250 | – | –
0.55 | > 10 | Cc1cn([C@@H]2O[C@H](CO[Si](C)(C)C(C)(C)C)[C@@]3(OS(=O)(=O)C=C3N)[C@H]2O[Si](C)(C)C(C)(C)C)c(=O)n(CC#Cc2cn([C@@H]3C[C@@H](O)[C@H](CO)O3)c(=O)[nH]c2=O)c1=O | 21 | 15 | 0.44 | > 10 | – | –
1.7 | > 250 | COC(=O)C(C)NP(=O)(OC[C@@H]1O[C@H](n2cc(C)c(=O)n(CCCCCCn3c(=O)c(C)cn([C@@H]4O[C@H](CO[Si](C)(C)C(C)(C)C)[C@@]5(OS(=O)(=O)C=C5N)[C@H]4O[Si](C)(C)C(C)(C)C)c3=O)c2=O)C[C@H]1N=[N+]=[N-])Oc1ccccc1 (stereo partly specified) | > 250 | > 250 | – | > 250 | – | –
0.09 | – | Cc1cn([C@@H]2O[C@H](CO[Si](C)(C)C(C)(C)C)[C@@]3(OS(=O)(=O)C=C3N)[C@H]2O[Si](C)(C)C(C)(C)C)c(=O)n(CCCn2c(=O)c(C)cn([C@H]3C[C@H](N=[N+]=[N-])[C@@H](CO)O3)c2=O)c1=O | > 100 | > 100 | 0.38 | – | – | –
> 50 | > 50 | COC(=O)C(C)NP(=O)(OCC1OC(n2cc(C)c(=O)n(CCCBr)c2=O)CC1N=[N+]=[N-])Oc1ccccc1 (stereo unspecified) | 41 | 44 | > 50 | > 50 | – | –

SMILES | EC50 (CCRF-CEM [2]) [µM] | EC50 (CCRF-CEM [3]) [µM] | CC50 (CCRF-CEM [1]) [µM] | CC50 (MT4 [4]) [µM] | EC50 (MT4 [5]) [µM] | EC50 (MT4 [6]) [µM] | CC50 (MT-4 (human)) [µM] | EC50 (CEM (human)) [µM]
Cc1cn([C@@H]2O[C@H](CO[Si](C)(C)C(C)(C)C)C3(OS(=O)(=O)C=C3N)[C@H]2O[Si](C)(C)C(C)(C)C)c(=O)[nH]c1=O (stereo partly specified) | 0.05 | – | – | – | – | > 6 | 12 | > 6

From ChEMBL document CHEMBL1132538, “Potential multifunctional inhibitors of HIV-1 reverse transcriptase. Novel [AZT]-[TSAO-T] and [d4T]-[TSAO-T] heterodimers modified in the linker and in the dideoxynucleoside region” (J Med Chem, 1999)
